# Tests used:
# [1] = target: CN; conditions: cited from earlier work; for Kd: read-out: Kd for CN, natural recognition sites
# [2] = target: calcineurin (CN) (UniProt Q08209); experiment: Calcineurin-AKAP79 competitive binding assay; parameters: species or system human; conditions: for Ki: read-out: estimated Ki, competition with fluorescent PVIVIT peptide for binding to CN, GST-AKAP79(333–348) fusion proteins (14mer), representative of three experiments
# [3] = tested on: NFAT3 (NFATc4) nuclear translocation in hippocampal neurons; experiment: NFAT translocation assay after KCl depolarization; format: cell-based, rat; conditions: full-length AKAP79 expressed after AKAP150 RNAi; 3-min 90 mM KCl
# [4] = target: calcineurin (CN) (UniProt Q08209); format: binding, human; conditions: 36 °C
# Procedure, shortened: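 ATTO 425-labeled AKAP79(333–408) donor (100 nM) was complexed with tetramethylrhodamine-labeled CN acceptor. The preformed complex was mixed in a stopped-flow instrument with 100 µM (final) unlabeled PVIVIT to block rebinding, at room temperature or 36 °C. Dissociation was followed as the fall in FRET signal, fitted as a single exponential; half-time was taken from the rate (n = 4).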
# [5] = tested on: CN-YFP / AKAP79-YFP mobility in rat hippocampal neuron dendritic spines; experiment: FRAP microscopy in single dendritic spines; format: cell-based; conditions: wildtype AKAP79-YFP in dendritic spines, single exponential fit
# Chain of calcineurin (CN) (Q08209 1-381): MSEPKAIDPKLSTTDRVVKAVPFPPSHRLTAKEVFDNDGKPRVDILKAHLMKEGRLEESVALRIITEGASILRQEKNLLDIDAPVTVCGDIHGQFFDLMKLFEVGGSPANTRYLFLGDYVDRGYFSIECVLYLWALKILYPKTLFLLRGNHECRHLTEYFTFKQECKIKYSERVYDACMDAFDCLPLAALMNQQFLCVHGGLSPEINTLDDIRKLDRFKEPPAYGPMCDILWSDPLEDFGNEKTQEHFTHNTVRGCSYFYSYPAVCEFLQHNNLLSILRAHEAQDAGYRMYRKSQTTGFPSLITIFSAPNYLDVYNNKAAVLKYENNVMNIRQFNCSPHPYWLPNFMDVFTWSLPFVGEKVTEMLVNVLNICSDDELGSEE
# Chain of calcineurin (CN) (P63098 16-170 partner): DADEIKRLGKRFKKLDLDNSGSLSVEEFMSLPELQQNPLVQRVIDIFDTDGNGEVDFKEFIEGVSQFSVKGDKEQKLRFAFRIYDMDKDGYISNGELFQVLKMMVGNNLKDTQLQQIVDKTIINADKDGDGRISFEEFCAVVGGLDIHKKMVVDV
Substance,Kd [1],rescue of NFAT nuclear translocation [3],also measured
PSIRIT,~25 µM,,
PRIEIA,,,shift in Kd caused by PRIEIT>PRIEIA substitution in NFAT1 [1]: 10 fold
PVIAVN,250 µM,,
PPAIIIT,,completely unable to rescue signaling,"fold stronger binding to CN than wildtype AKAP79 ([2]; GST fusion proteins displacing labeled PVIVIT): ~ 4 fold; half-time of dissociation ([4]; corresponding to mean dissociation rate): ~ 163 ms; mean dissociation rate ([4]; preformed complex mixed with excess unlabelled PVIVIT, mean of n = 4): 4.24 s⁻¹"
PIAIIIA,,somewhat less efficiently,
PAAIIIT,,,Ki [2]: 47 µM
PRIEIT,~25 µM,,
PSIQIT,~25 µM,,
wildtype AKAP79: full-length RNAi-resistant human AKAP79 (YFP- or CFP-tagged) expressed in rat hippocampal neurons,,rescued NFAT nuclear translocation,mobile fraction of AKAP79-YFP (maximal percent recovery) [5]: 61.8 ± 0.6%
PPAIIIA,,as efficiently as wildtype AKAP79,
PQIIIS,5 µM,,
AIAIIIT,,,Ki [2]: 3.7 µM
